This note sets out measurements from ChEMBL document CHEMBL4842367, “Strategies toward Discovery of Potent and Orally Bioavailable Proteolysis Targeting Chimera Degraders of Androgen Receptor for the Treatment of Prostate Cancer” (J Med Chem, 2021).

What all share (type): cell-based
The target of assay [1] is T1, Protein cereblon/Androgen receptor (Homo sapiens, UniProt P10275+Q96SW2). Briefly: Protac activity at CRBN/AR in human VCaP cells assessed as induction of AR degradation at 0.001 uM measured after 24 hrs by western blot analysis relative to control. Background: Immunoblotting shows a protein as a band on a membrane.
T1 sequence (P10275 whole entry, looked up): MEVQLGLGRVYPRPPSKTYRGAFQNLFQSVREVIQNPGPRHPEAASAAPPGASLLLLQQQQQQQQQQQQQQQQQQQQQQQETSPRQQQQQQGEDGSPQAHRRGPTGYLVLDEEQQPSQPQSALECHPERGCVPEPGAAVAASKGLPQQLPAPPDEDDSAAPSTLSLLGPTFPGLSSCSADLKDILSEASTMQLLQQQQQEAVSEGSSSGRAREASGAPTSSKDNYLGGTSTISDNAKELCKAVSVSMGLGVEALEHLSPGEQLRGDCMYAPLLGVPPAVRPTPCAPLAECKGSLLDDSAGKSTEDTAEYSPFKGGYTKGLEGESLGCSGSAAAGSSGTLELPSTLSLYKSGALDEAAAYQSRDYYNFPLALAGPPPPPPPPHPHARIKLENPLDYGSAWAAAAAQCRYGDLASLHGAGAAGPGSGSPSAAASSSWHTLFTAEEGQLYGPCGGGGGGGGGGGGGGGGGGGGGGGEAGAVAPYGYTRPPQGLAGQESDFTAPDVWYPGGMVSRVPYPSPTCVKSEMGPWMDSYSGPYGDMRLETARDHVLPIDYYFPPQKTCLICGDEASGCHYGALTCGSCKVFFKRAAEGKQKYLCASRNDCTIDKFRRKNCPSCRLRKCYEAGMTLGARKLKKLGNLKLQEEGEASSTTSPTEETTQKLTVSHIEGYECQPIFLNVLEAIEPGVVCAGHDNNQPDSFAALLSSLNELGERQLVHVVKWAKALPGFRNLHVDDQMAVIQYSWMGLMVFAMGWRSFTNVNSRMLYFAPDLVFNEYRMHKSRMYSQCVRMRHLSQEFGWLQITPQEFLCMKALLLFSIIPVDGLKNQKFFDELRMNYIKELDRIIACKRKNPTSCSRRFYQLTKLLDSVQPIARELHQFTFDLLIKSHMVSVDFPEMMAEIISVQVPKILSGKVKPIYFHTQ
T1 sequence (Q96SW2 whole entry, looked up): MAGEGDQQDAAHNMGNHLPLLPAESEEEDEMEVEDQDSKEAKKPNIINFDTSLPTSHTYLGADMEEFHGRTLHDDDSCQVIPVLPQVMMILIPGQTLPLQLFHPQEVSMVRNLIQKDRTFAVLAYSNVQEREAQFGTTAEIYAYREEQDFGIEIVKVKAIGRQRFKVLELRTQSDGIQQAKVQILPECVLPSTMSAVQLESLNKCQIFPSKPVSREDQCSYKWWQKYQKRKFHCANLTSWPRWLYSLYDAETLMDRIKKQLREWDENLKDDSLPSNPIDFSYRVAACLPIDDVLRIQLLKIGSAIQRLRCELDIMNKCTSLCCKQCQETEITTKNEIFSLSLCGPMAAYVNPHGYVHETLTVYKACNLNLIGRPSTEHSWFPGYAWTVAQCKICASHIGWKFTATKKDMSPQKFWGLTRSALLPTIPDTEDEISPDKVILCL
Assay [2] addresses T1, Protein cereblon/Androgen receptor. Put plainly: Protac activity at CRBN/AR in human VCaP cells assessed as induction of AR degradation at 0.01 uM measured after 24 hrs by western blot analysis relative to control. The method, boiled down: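 VCaP cells treated 24 h at 1, 10, 100 and 1000 nM; lysed in RIPA with protease/phosphatase inhibitors, run on 4–12% SDS-PAGE, blotted to PVDF. AR bands background-subtracted and normalized to loading control; degradation relative to DMSO, average of three independent experiments.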

The target is the same in assay [3]. Put plainly: Protac activity at CRBN/AR in human VCaP cells assessed as induction of AR degradation at 0.1 uM measured after 24 hrs by western blot analysis relative to control.
Assay [4] shares this target. Put plainly: Protac activity at CRBN/AR in human VCAP cells assessed as induction of AR degradation at 1 uM by western blot analysis relative to control. As to conditions: time 24.0 hrs.

On to `CC1(C)[C@H](NC(=O)c2ccc(N3CCN(CCCCNc4ccc5c(c4)C(=O)N(C4CCC(=O)NC4=O)C5=O)CC3)cc2)C(C)(C)[C@H]1Oc1ccc(C#N)c(Cl)c1` (stereo not given in full), for which the Activity in assay [1] came out at 42%; in assay [2], 63%; in assay [3] it was 84%; in assay [4] it was 82%.

Turning to `CC1(C)[C@H](NC(=O)c2ccc(N3CCN(C4CCC5(CC4)CCN(c4ccc6c(c4)C(=O)N(C4CCC(=O)NC4=O)C6=O)CC5)CC3)cc2)C(C)(C)[C@H]1Oc1ccc(C#N)c(Cl)c1` (stereo not given in full), the Activity in assay [1] stood at 14%; in assay [2], 38%; in assay [3], 67%; in assay [4], 80%.

For the compound `CC1(C)[C@H](NC(=O)c2ccc(C(=O)N3CCN(CC4CCN(c5ccc6c(c5)C(=O)N(C5CCC(=O)NC5=O)C6=O)CC4)CC3)cc2)C(C)(C)[C@H]1Oc1ccc(C#N)c(Cl)c1` (stereo not given in full), the Activity in assay [1] stood at 76%; in assay [4], […].

Regarding `CC1(C)[C@H](NC(=O)c2ccc(NCCCNc3ccc4c(c3)C(=O)N(C3CCC(=O)NC3=O)C4=O)cc2)C(C)(C)[C@H]1Oc1ccc(C#N)c(Cl)c1` (stereo not given in full), the Activity in assay [1] was determined as 0%; in assay [2], 25%; in assay [3], 63%; in assay [4], 70%.

For the compound `CC1(C)[C@H](NC(=O)c2ccc(N3CCN(CCCNc4cccc5c4C(=O)N(C4CCC(=O)NC4=O)C5=O)CC3)cc2)C(C)(C)[C@H]1Oc1ccc(C#N)c(Cl)c1` (stereo not given in full), the Activity was below 5% in assay [1], below 5% in assay [2], below 5% in assay [3] and 9% in assay [4].

For `CC1(C)[C@H](NC(=O)c2ccc(NCCCCCCNc3cccc4c3C(=O)N(C3CCC(=O)NC3=O)C4=O)cc2)C(C)(C)[C@H]1Oc1ccc(C#N)c(Cl)c1` (stereo not given in full), the Activity was determined as 10% in assay [1], 22% in assay [2], 43% in assay [3] and 48% in assay [4].

Take `CC1(C)[C@H](NC(=O)c2ccc(N3CCN(CCCCCNc4ccc5c(c4)C(=O)N(C4CCC(=O)NC4=O)C5=O)CC3)cc2)C(C)(C)[C@H]1Oc1ccc(C#N)c(Cl)c1` (stereo not given in full): the Activity was found to be 12% in assay [1], 59% in assay [2], 85% in assay [3] and 60% in assay [4].

In the case of `CC1(C)[C@H](NC(=O)c2ccc(N3CCN(CC4CCN(c5ccc6c(c5)C(=O)N(C5CCC(=O)NC5=O)C6=O)CC4)CC3)cc2)C(C)(C)[C@H]1Oc1cnc(C#N)c(C(F)(F)F)c1` (stereo not given in full), the Activity in assay [1] came out at 6%; in assay [2], 12%; in assay [3], 33%; in assay [4], 41%.

With `CC1(C)[C@H](NC(=O)c2ccc(N3CCC4(CCC(Nc5ccc6c(c5)C(=O)N(C5CCC(=O)NC5=O)C6=O)CC4)CC3)cc2)C(C)(C)[C@H]1Oc1ccc(C#N)c(Cl)c1` (stereo not given in full), the Activity in assay [1] was 13%; in assay [2] it was 30%; in assay [3] it was 38%; in assay [4] it was 57%.

With `CC1(C)[C@H](NC(=O)c2ccc(N3CCN(CC4CC5(C4)CN(c4ccc6c(c4)C(=O)N(C4CCC(=O)NC4=O)C6=O)C5)CC3)cc2)C(C)(C)[C@H]1Oc1ccc(C#N)c(Cl)c1` (stereo not given in full), the Activity in assay [1] turned out to be 30%; in assay [2], 82%; in assay [3], 97%; in assay [4], 95%.

As for `CC1(C)[C@H](NC(=O)c2ccc(N3CCN(C4CCC5(CC4)CN(c4ccc6c(c4)C(=O)N(C4CCC(=O)NC4=O)C6=O)C5)CC3)cc2)C(C)(C)[C@H]1Oc1ccc(C#N)c(Cl)c1` (stereo not given in full), the Activity in assay [1] came out at 15%; in assay [2] it was 48%; in assay [3], 73%; in assay [4], 82%.

Consider `CC1(C)[C@H](NC(=O)c2ccc(N3CCC4(CC3)CC(Nc3ccc5c(c3)C(=O)N(C3CCC(=O)NC3=O)C5=O)C4)cc2)C(C)(C)[C@H]1Oc1ccc(C#N)c(Cl)c1` (stereo not given in full), for which the Activity in assay [1] was determined as 0%; in assay [2], 16%; in assay [3], 82%; in assay [4] it was 88%.

Consider `CC1(C)[C@H](NC(=O)c2ccc(N3CCN(C4CC5(C4)CN(c4ccc6c(c4)C(=O)N(C4CCC(=O)NC4=O)C6=O)C5)CC3)cc2)C(C)(C)[C@H]1Oc1ccc(C#N)c(Cl)c1` (stereo not given in full), for which the Activity in assay [1] came to 37%; in assay [2], 78%; in assay [3], 93%; in assay [4] it was 88%.

For the compound `N#Cc1ccc(O[C@H]2C[C@H](NC(=O)c3ccc(N4CCN(CC5CCN(c6ccc7c(c6)C(=O)N(C6CCC(=O)NC6=O)C7=O)CC5)CC4)cc3)C2)cc1Cl` (stereo not given in full), the Activity in assay [1] is below 5%; in assay [2] it was 30%; in assay [3] it was 25%; in assay [4] it was 39%.

For the compound `CC1(C)[C@H](NC(=O)c2ccc(N3CCN(CCNc4cccc5c4C(=O)N(C4CCC(=O)NC4=O)C5=O)CC3)cc2)C(C)(C)[C@H]1Oc1ccc(C#N)c(Cl)c1` (stereo not given in full), the Activity in assay [1] is below 5%; in assay [2], 23%; in assay [3], 41%; in assay [4], 32%.

For the compound `CC1(C)[C@H](NC(=O)c2ccc(N3CCN(CC4CCN(c5ccc6c(c5)C(=O)N(C5CCC(=O)NC5=O)C6=O)CC4)CC3)cc2)C(C)(C)[C@H]1Oc1ccc(C#N)c(C(F)(F)F)c1` (stereo not given in full), the Activity in assay [1] stood at 22%; in assay [2] it was 45%; in assay [3], 87%; in assay [4] it was 90%.

As for `CC1(C)[C@H](NC(=O)c2ccc(N3CCN(C4CC5(CCN(c6ccc7c(c6)C(=O)N(C6CCC(=O)NC6=O)C7=O)C5)C4)CC3)cc2)C(C)(C)[C@H]1Oc1ccc(C#N)c(Cl)c1` (stereo not given in full), the Activity in assay [1] worked out at 38%; in assay [2], 80%; in assay [3], 87%; in assay [4], 84%.

Consider `CC1(C)[C@H](NC(=O)c2ccc(NCCCCNc3ccc4c(c3)C(=O)N(C3CCC(=O)NC3=O)C4=O)cc2)C(C)(C)[C@H]1Oc1ccc(C#N)c(Cl)c1` (stereo not given in full), for which the Activity was found to be 42% in assay [1], 76% in assay [2], 55% in assay [3] and 21% in assay [4].

In the case of `CC1(C)[C@H](NC(=O)c2ccc(N3CCN(CCCCNc4cccc5c4C(=O)N(C4CCC(=O)NC4=O)C5=O)CC3)cc2)C(C)(C)[C@H]1Oc1ccc(C#N)c(Cl)c1` (stereo not given in full), the Activity in assay [1] amounted to 7%; in assay [2], 40%; in assay [3], 47%; in assay [4], 32%.

`CC1(C)[C@H](NC(=O)c2ccc(C(=O)N3CCN(C4CN(c5ccc6c(c5)C(=O)N(C5CCC(=O)NC5=O)C6=O)C4)CC3)cc2)C(C)(C)[C@H]1Oc1ccc(C#N)c(Cl)c1` (stereo not given in full): the Activity in assay [1] was determined as 71%; in assay [2], 83%; in assay [3], 95%; in assay [4] it was 83%.

As for `CC1(C)[C@H](NC(=O)c2ccc(NCCCCCCCCNc3ccc4c(c3)C(=O)N(C3CCC(=O)NC3=O)C4=O)cc2)C(C)(C)[C@H]1Oc1ccc(C#N)c(Cl)c1` (stereo not given in full), the Activity was determined as 48% in assay [1], 76% in assay [2], 82% in assay [3] and 73% in assay [4].

For the compound `CC1(C)[C@H](NC(=O)c2ccc(NCCCCCNc3cccc4c3C(=O)N(C3CCC(=O)NC3=O)C4=O)cc2)C(C)(C)[C@H]1Oc1ccc(C#N)c(Cl)c1` (stereo not given in full), the Activity was below 5% in assay [1], 9% in assay [2], 36% in assay [3] and 38% in assay [4].

In the case of `CC1(C)[C@H](NC(=O)c2ccc(C(=O)N3CCN(CC4CN(c5ccc6c(c5)C(=O)N(C5CCC(=O)NC5=O)C6=O)C4)CC3)cc2)C(C)(C)[C@H]1Oc1ccc(C#N)c(Cl)c1` (stereo not given in full), the Activity in assay [1] was 65%; in assay [2], 92%; in assay [3], 96%; in assay [4] it was 79%.

For the compound `CC1(C)[C@H](NC(=O)c2ccc(NCCCCCCCNc3ccc4c(c3)C(=O)N(C3CCC(=O)NC3=O)C4=O)cc2)C(C)(C)[C@H]1Oc1ccc(C#N)c(Cl)c1` (stereo not given in full), the Activity in assay [1] stood at 28%; in assay [2], 58%; in assay [3] it was 79%; in assay [4] it was 62%.

For `CC1(C)[C@@H](NC(=O)c2ccc(N3CCN(CC4CCN(c5ccc6c(c5)C(=O)N(C5CCC(=O)NC5=O)C6=O)CC4)CC3)cc2)C[C@@H]1Oc1ccc(C#N)c(Cl)c1` (stereo not given in full), the Activity in assay [1] is below 5%; in assay [2], 19%; in assay [3], 75%; in assay [4], 90%.

Consider `CC1(C)[C@H](NC(=O)c2ccc(N3CCN(CC4CCN(c5ccc6c(c5)C(=O)N(C5CCC(=O)NC5=O)C6=O)CC4)CC3)cc2)C(C)(C)[C@H]1Oc1ccc(C#N)c(F)c1` (stereo not given in full), for which the Activity is below 5% in assay [1], 15% in assay [2], 75% in assay [3] and 80% in assay [4].

Consider `CC1(C)[C@H](NC(=O)c2ccc(N3CCN(CC4CC5(CCN(c6ccc7c(c6)C(=O)N(C6CCC(=O)NC6=O)C7=O)C5)C4)CC3)cc2)C(C)(C)[C@H]1Oc1ccc(C#N)c(Cl)c1` (stereo not given in full), for which the Activity was 16% in assay [1], 56% in assay [2], 71% in assay [3] and 51% in assay [4].

As to `CC1(C)[C@H](NC(=O)c2ccc(N3CCN(C4CN(c5ccc6c(c5)C(=O)N(C5CCC(=O)NC5=O)C6=O)C4)CC3)cc2)C(C)(C)[C@H]1Oc1ccc(C#N)c(Cl)c1` (stereo not given in full), the Activity in assay [1] came to 54%; in assay [2], 77%; in assay [3], 91%; in assay [4] it was 73%.
